Only some compounds are listed: those with a hit (about 1.9% of all), similar ones and a draw of the others.
aSyn UTR inh: 5' untranslated region of α-synuclein, MLPCN primary screen; alpha-synuclein 5'UTR reporter, inhibitor activity; inhibition, % (tested at 7.5 µM); 300,000 compounds, 0.82% hits; in the data active = inhibition above about 60%;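 note: H4 neuroglioblastoma cells stably carrying SNCA 5'UTR luciferase fusion; 0% = DMSO wells and 100% = positive control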
Lipid droplet: modulators of hepatic lipid droplet formation | inhibition, % at 6.5 µM | 240,000 compounds, 0.4% hits | AML12 mouse hepatocytes, oleate lipid droplets, BODIPY imaging | AID 1656;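 active = lipid droplet intensity inhibited by at least 50%, with more than 500 cells counted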
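Test system: AML12 mouse liver cells; schedule: overnight exposure; technique: high-content imaging of BODIPY-stained droplets and DAPI nuclei; read-out: % inhibition of corrected integrated BODIPY droplet signal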
APP 5UTR inh: APP translation inhibition | AID 1285 | inhibition, % at 2 µM | 190,000 compounds, 0.82% hits | SH-SY5Y APP 5'UTR-luciferase reporter, luminescence;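 active = inhibition above a set limit, derived from the sample mean plus 3 SD, cut at about 45% in these data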
H9c2 TAG inh: reduces triacylglycerol accumulation in H9c2 cells; Nile Red lipid (TAG) fluorescence; cells loaded with 200 µM oleic acid; inhibition, % at 12.5 µM; 230,000 compounds, 0.66% hits; AID 651582;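 active = pattern-corrected inhibition of lipid staining of at least 50% with the nuclear-stain viability signal not falling by more than 50%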;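 note: 0% = DMSO wells and 100% = triacsin C control wells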
Jurkat NFkB inh: lowers PMA/ionomycin-induced NF-kB signal in Jurkat cells | inhibition, % at 4 µM | PMA/ionomycin-induced NF-kB luciferase reporter, luminescence | 330,000 compounds, 0.53% hits | AID 435003; in the data active = inhibition above about 50%
697 NFkB inh: lowers PMA/ionomycin-induced NF-kB signal in 697 B cells; 330,000 compounds, 0.33% hits; inhibition, % at 4 µM; 697 B-cell NF-kB luciferase reporter, 16 h; AID 435022; in the data active = inhibition above about 35%
TAG conf: confirmation of triacylglycerol accumulation inhibitors; inhibition, % at 12.5 µM; 990 compounds, 71% hits; AID 651629; shares compounds with H9c2 TAG inh; H9c2 lipid accumulation, Nile Red fluorescence; cells loaded with 200 µM oleic acid;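 active = mean inhibition across replicates of 40% or more; inactive = mean inhibition below 40%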;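 note: plate controls were DMSO only wells for no effect and Triacsin C treated wells for full effect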
* hit, by the source's call; . = not tested or not shown.

SMILES | aSyn UTR inh | Lipid droplet | APP 5UTR inh | H9c2 TAG inh | Jurkat NFkB inh | 697 NFkB inh | TAG conf
O=C(C[C@H]1C[C@H](C(=O)N2CCCCC2)[C@@]2(CCc3ccccc3)c3[nH]c4ccc(Cl)cc4c3CCN2C1=O)NCc1cccc(C(F)(F)F)c1 | . | . | . | 102.4* | . | 9.0 | 100.3*
OC1CC2CCC(C1)N2CCCN1c2ccccc2Sc2ccc(Cl)cc21 (stereo unspecified) | . | . | . | 103.7* | . | . | 78.6*
N#Cc1ccccc1OCCN1C(=O)c2ccccc2C1=O | -18.5 | 10.8 | 5.2 | 10.0 | 11.9 | -47.9 | .
O=C(NCc1cccs1)C1CCCN(C(=O)Nc2ccccc2)C1 (stereo unspecified) | 13.0 | -9.2 | . | . | 4.7 | 28.7 | .
CCN(CC)CCn1c2c(c(SCC(=O)Nc3ccc(C)c(F)c3)nc1=O)CCCC2 | -23.0 | . | . | 52.6* | 4.7 | -11.7 | 19.1
CCCCSc1nnc(-c2ccc(NC(=O)CCc3ccccc3)cc2)n1C | -13.5 | 35.5 | -14.2 | 51.5* | 5.7 | -4.9 | 34.2
Cc1cc2c(cc1C)CSC(c1ccccc1O)SC2 | 13.4 | 18.9 | 13.6 | 54.0* | 0.0 | 7.4 | 23.4
Cc1ccc(-c2nc(NC(=O)c3cc(C(C)(C)C)nn3C)sc2C)cc1Cl | . | . | . | 67.9* | 13.6 | -13.2 | 85.5*
C/C(=N\NC(=O)CCn1nnc2ccccc21)c1ccco1 | -51.3 | -0.1 | . | -2.1 | -32.6 | 2.0 | .
O=C(Nc1ccc(S(=O)(=O)N2CCOCC2)cc1)c1ccc([N+](=O)[O-])s1 | -42.7 | . | . | 94.0* | 47.5 | 19.8 | 89.2*
CCN(CC)CCCNc1oc(-c2cccc(Cl)c2)nc1C#N | -17.4 | 13.9 | -11.4 | . | -26.5 | -22.0 | .
COC(=O)[C@@]1(Cc2ccc(F)cc2)[C@H]2c3cc(C(=O)N4CCCC4)n(CCCNc4ncc(C(F)(F)F)cc4Cl)c3C[C@H]2CN1C(=O)c1ccccc1 | 18.5 | 13.1 | . | 77.8* | 29.6 | 9.7 | 98.4*
COc1cc(CCC(=O)Nc2cccc(S(=O)(=O)N(C)C)c2)cc(OC)c1OC | 14.5 | -15.1 | 14.7 | . | 8.6 | 9.0 | .
NC(=O)c1nc(N2CCOCC2)nc(N2CCOCC2)n1 | 8.9 | 2.3 | -2.6 | 0.9 | -2.9 | -0.3 | .
COc1ccc(CCNC(=O)CN2CCN(Cc3ccccc3F)C2=O)cc1OC | 14.9 | 9.2 | . | -4.3 | 9.3 | 14.5 | .
CCc1nc2ccc(C(=O)NCCc3ccccn3)cn2c1N(C)Cc1ccc(N(C)C)cc1 | . | . | . | -2.8 | . | . | .
CCOc1ccccc1N1CC(C(=O)N2CCOCC2)CC1=O (stereo unspecified) | 7.0 | 7.7 | . | . | -9.7 | 1.1 | .
CC(=O)Nc1ccc2nc(-c3ccccn3)[nH]c2c1 | -158.2 | . | -72.0 | -5.9 | -56.3 | -58.4 | .
COc1ccc(-c2csc(NC(=O)CN3C(=O)CCC3=O)n2)cc1 | 2.0 | -2.1 | -7.1 | 15.5 | 3.4 | 13.0 | .
COc1ccc(NS(=O)(=O)c2cccc(C(=O)N/N=C/c3cn(-c4ccccc4)nc3-c3ccc(OC)cc3)c2)cc1 | -85.1 | 16.1 | . | 44.3 | -36.3 | -23.0 | .
CC(=O)Nc1ccc(NC2=Nc3ccccc3N3C2=Nc2c(c(C)nn2-c2ccccc2)C3c2ccccc2)cc1 (stereo unspecified) | 27.0 | . | 18.9 | 54.1* | 37.6 | -2.3 | 43.4*
Cc1nn(-c2ccc([N+](=O)[O-])cc2)c2c1C(c1ccc(OC(F)F)cc1)N1C(=N2)C(=O)Nc2ccccc21 (stereo unspecified) | 46.5 | 26.5 | 8.6 | 65.5* | 40.5 | 15.7 | 69.3*
COc1ccc(NC(=O)C2Cc3c(-c4cccc(C(C)=O)c4)ccnc3O2)cc1 (stereo unspecified) | . | . | . | 53.9* | . | . | 38.1
Cc1cc(C)c(NC(=O)C2CCCN2CCOC(=O)c2ccccc2)c(C)c1 (stereo unspecified) | -9.0 | -34.6 | -7.7 | . | 8.2 | -1.5 | .
Cc1ccc2c(c1)sc1nc(=O)n(-c3ccc(Cl)cc3)c(=O)n12 | -59.1 | . | 7.2 | . | -34.7 | -9.8 | .
O=C1CN(C(=O)CNCc2ccccc2Cl)c2ccccc2N1 | -12.7 | -2.8 | . | -2.3 | -7.3 | 30.6 | .
Cc1ccc(Nc2ncnc3sc(C)c(C)c23)cc1 | -182.1 | 3.1 | -13.7 | . | -36.1 | -33.2 | .
CN(C)CCNC(=O)c1cccc2ccc(-c3ccc(-c4ccccc4)cc3)nc12 | . | . | . | 60.4* | . | . | 65.6*
COc1ccc(COC(=O)c2ccc(Cl)c(S(=O)(=O)N3CC(C)OC(C)C3)c2)cc1 (stereo unspecified) | 9.2 | . | . | -47.0 | 2.9 | -10.9 | .

From PubChem BioAssay
